Assay results taken from ChEMBL document CHEMBL1148092, “Novel Ca(2+)-ATPase inhibitors from the dried root tubers of Polygonum Multiflorum” (J Nat Prod, 1994).
Activity calls are given as the source filed them. No cut-off for these calls is given here.

Experiments:
Assay type in all cases: cell-based
Homo sapiens [1] = species: Homo sapiens; assay: Inhibition of Ca2+ ATPase activity in human red blood cells at 1600 uM by spectrophotometry
In short: (§1)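 Calmodulin-depleted membranes from human packed erythrocytes (2.5 mg/ml) were incubated for 1 h at 37° in 65 mM KCl, 20 mM K-HEPES, 5 mM MgCl2, 50 μM CaCl2 (50.4 μM free Ca2+), 0.1 μM calmodulin and 0.1 mM EGTA. Test agents in DMSO (2.5% final) were added before 2 mM ATP (pH 7.4). Released phosphate was read spectrometrically, Mg2+-ATPase activity was subtracted, and assays were run in duplicate.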

Homo sapiens [2] = species: Homo sapiens; assay: Inhibition of Mg2+ ATPase activity in human red blood cells at 25 uM by spectrophotometry
In short: (§2)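 Mg2+-ATPase was assayed with calmodulin-depleted human erythrocyte membranes (2.5 mg/ml) at 37° for 1 h, without added CaCl2, in 65 mM KCl, 20 mM K-HEPES, 5 mM MgCl2, 0.1 μM calmodulin and 0.1 mM EGTA. Compounds in DMSO (2.5% final) were added before starting with 2 mM ATP (pH 7.4). Liberated phosphate was measured spectrometrically, in duplicate.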

Homo sapiens [3] = species: Homo sapiens; assay: Inhibition of Mg2+ ATPase activity in human red blood cells at 50 uM by spectrophotometry; in short: as §2
Homo sapiens [4] = species: Homo sapiens; assay: Inhibition of Mg2+ ATPase activity in human red blood cells at 100 uM by spectrophotometry; in short: as §2
Homo sapiens [5] = species: Homo sapiens; assay: Inhibition of Mg2+ ATPase activity in human red blood cells at 200 uM by spectrophotometry; in short: as §2
Homo sapiens [6] = species: Homo sapiens; assay: Inhibition of Mg2+ ATPase activity in human red blood cells at 800 uM by spectrophotometry; in short: as §2
Homo sapiens [7] = species: Homo sapiens; assay: Inhibition of Mg2+ ATPase activity in human red blood cells at 1600 uM by spectrophotometry; in short: as §2
Homo sapiens [8] = species: Homo sapiens; assay: Inhibition of Ca2+ ATPase activity in human red blood cells at 25 uM by spectrophotometry; in short: as §1
Homo sapiens [9] = species: Homo sapiens; assay: Inhibition of Ca2+ ATPase activity in human red blood cells at 50 uM by spectrophotometry; in short: as §1
Homo sapiens [10] = species: Homo sapiens; assay: Inhibition of Ca2+ ATPase activity in human red blood cells at 100 uM by spectrophotometry; in short: as §1
Homo sapiens [11] = species: Homo sapiens; assay: Inhibition of Ca2+ ATPase activity in human red blood cells at 200 uM by spectrophotometry; in short: as §1
Homo sapiens [12] = species: Homo sapiens; assay: Inhibition of Ca2+ ATPase activity in human red blood cells at 400 uM by spectrophotometry; in short: as §1
Homo sapiens [13] = species: Homo sapiens; assay: Inhibition of Ca2+ ATPase activity in human red blood cells at 800 uM by spectrophotometry; in short: as §1
[14] = Inhibition of Ca2+ ATPase activity in human red blood cells by spectrophotometry; in short: as §1
Homo sapiens [15] = species: Homo sapiens; assay: Inhibition of Mg2+ ATPase activity in human red blood cells at 400 uM by spectrophotometry; in short: as §2

Cc1cc(O)c2c(c1)C(=O)c1cccc(O)c1C2=O
Activity (Homo sapiens [1]): inactive

CCC/C=C1/OC(=O)C2=C1CC[C@H](O)[C@H]2O (relative stereo)
inhibition (Homo sapiens [2]): 21% | inhibition (Homo sapiens [3]): 13% | inhibition (Homo sapiens [4]): 32% | inhibition (Homo sapiens [5]): 32% | inhibition (Homo sapiens [6]): 71% | inhibition (Homo sapiens [7]): 82% | inhibition (Homo sapiens [8]): 0% | inhibition (Homo sapiens [9]): 3% | inhibition (Homo sapiens [10]): 8% | inhibition (Homo sapiens [11]): 36% | inhibition (Homo sapiens [12]): 72% | inhibition (Homo sapiens [13]): 87% | inhibition (Homo sapiens [1]): 94% | IC50 [14]: 260 µM

OC[C@H]1O[C@@H](Oc2cc(O)cc(O)c2/C=C/c2ccc(O)cc2)[C@H](O)[C@@H](O)[C@@H]1O
Activity (Homo sapiens [2]): inactive | Activity (Homo sapiens [3]): inactive | Activity (Homo sapiens [4]): inactive | Activity (Homo sapiens [5]): inactive | Activity (Homo sapiens [8]): inactive | Activity (Homo sapiens [9]): inactive | Activity (Homo sapiens [10]): inactive | Activity (Homo sapiens [11]): inactive

Cc1cc(O)c2c(c1)C(=O)c1cc(O)cc(O)c1C2=O
Activity (Homo sapiens [1]): inactive

COc1ccc(/C=C/c2cc(O)cc(O[C@@H]3O[C@H](CO)[C@@H](O)[C@H](O)[C@H]3O)c2)cc1O
Activity (Homo sapiens [1]): inactive

O=C(O)c1cc(O)c2c(c1)C(=O)c1cccc(O)c1C2=O
Activity (Homo sapiens [1]): inactive

OC[C@H]1O[C@@H](Oc2c(O)cc(O)cc2/C=C/c2ccc(O)cc2)[C@H](O)[C@@H](O)[C@@H]1O
inhibition (Homo sapiens [2]): 14% | inhibition (Homo sapiens [3]): 25% | inhibition (Homo sapiens [4]): 28% | inhibition (Homo sapiens [5]): 41% | inhibition (Homo sapiens [15]): 56% | inhibition (Homo sapiens [6]): 62% | inhibition (Homo sapiens [7]): 75% | inhibition (Homo sapiens [8]): 8% | inhibition (Homo sapiens [9]): 8% | inhibition (Homo sapiens [10]): 15% | inhibition (Homo sapiens [11]): 44% | inhibition (Homo sapiens [12]): 70% | inhibition (Homo sapiens [13]): 95% | inhibition (Homo sapiens [1]): 98% | IC50 [14]: 240 µM

CCC/C=C1/OC(=O)C2=C1CC[C@H](O)[C@@H]2O (relative stereo)
inhibition (Homo sapiens [2]): 0% | inhibition (Homo sapiens [3]): 17% | inhibition (Homo sapiens [4]): 36% | inhibition (Homo sapiens [5]): 52% | inhibition (Homo sapiens [15]): 67% | inhibition (Homo sapiens [6]): 85% | inhibition (Homo sapiens [8]): 0% | inhibition (Homo sapiens [9]): 0% | inhibition (Homo sapiens [10]): 27% | inhibition (Homo sapiens [11]): 62% | inhibition (Homo sapiens [12]): 79% | inhibition (Homo sapiens [13]): 90% | IC50 [14]: 160 µM
